Screening data: PubChem, The Scripps Research Institute Molecular Screening Center
Hits are enriched below; roughly 4.6% of the tested compounds scored in any of these assays.
TAAR1 ag: human TAAR1 agonism; Q96RJ0; activation, % at 3 µM; 360,000 tested, 0.99% active; CHO RD-HGA16 TAAR1, Fluo-8 calcium fluorescence; vehicle wells 0%, saturating PEA agonist 100%;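 active means activation above the mean activation of all test compounds in the run plus 3 SD, cut at about 38% in these data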
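Repeats: no replicates (n 1) | Material: CHO-derived RD-HGA16 cells with stable Gα16 and human TAAR1 | Technique: Kinetic Fluo-8 calcium fluorescence | Schedule: 17-24 h seeding, 75 min 37 °C dye, 30 min RT | Evaluation: % activation from peak over basal fluorescence ratio, DMSO-to-PEA scaled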
CHO parental Ca: signal in parental CHO cells, OX1R antagonist counter-screen | parental CHO-K1, ATP-induced calcium, Fluo-8 fluorescence | inhibition, % at 5.6 µM | 330,000 tested, 0.63% active;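 active means inhibition above that plate's mean sample inhibition plus 3 SD, cut at about 26% in these data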;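 further: 0% = ATP-challenged DMSO wells and 100% = DMSO wells without ATP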
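Test system: untransfected parental CHO cell line. Compound: one dose, 5.6 µM nominal. Detection: intracellular calcium via Fluo-8 no-wash fluorescent dye. Measure: % inhibition. Benchmarks: ATP-challenged DMSO wells low, unchallenged DMSO wells high.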
TAAR1 antag: antagonists of human TAAR1. CHO RD-HGA16 TAAR1, Fluo-8 calcium fluorescence, antagonist. inhibition, % at 3 µM. 360,000 tested, 1.5% active. Q96RJ0;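 active means inhibition above a per-plate cutoff, the mean inhibition of test compounds on that plate plus 3 SD, cut at about 49% in these data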;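 further: 0% = DMSO plus EC80 beta-PEA response and 100% = DMSO alone without agonist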
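Test system: hTAAR1-expressing CHO RD-HGA16 cells, Gα16-coupled; Probe or stimulus: EC80 β-phenethylamine stimulus; Compound dosing: single nominal final test compound concentration of 3 µM; Timing: 140 s kinetic read after compound, 140 s after agonist; Signal: Fluo-8 calcium-sensitive fluorescence; Measure: % inhibition of agonist calcium response; Controls: DMSO and EC80 PEA controls.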
GPR7 antagonist: blocks human GPR7 receptor signaling. P48145. GPR7-expressing cells, fluorescence antagonist assay. inhibition, % at 4.4 µM. 290,000 tested, 1.1% active. AID 1861; in the data active means inhibition above about 16%, passing the limit was not always enough;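 further: cells stimulated with the agonist NPW; 0% = agonist with vehicle and 100% = vehicle without agonist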
OX1R antag-1: human HCRTR1 antagonism. O43613. 330,000 tested, 0.43% active. AID 434989. inhibition, % at 5 µM. CHO/OX1R cells, Fluo-8 calcium fluorescence, orexin A;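 active means inhibition above its plate's threshold, mean inhibition of all tested compounds on the plate plus 3 SD, cut at about 37% in these data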;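 further: 0% = orexin A challenge wells and 100% = SB-334867-A antagonist wells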
Target sequence (O43613 whole entry, looked up): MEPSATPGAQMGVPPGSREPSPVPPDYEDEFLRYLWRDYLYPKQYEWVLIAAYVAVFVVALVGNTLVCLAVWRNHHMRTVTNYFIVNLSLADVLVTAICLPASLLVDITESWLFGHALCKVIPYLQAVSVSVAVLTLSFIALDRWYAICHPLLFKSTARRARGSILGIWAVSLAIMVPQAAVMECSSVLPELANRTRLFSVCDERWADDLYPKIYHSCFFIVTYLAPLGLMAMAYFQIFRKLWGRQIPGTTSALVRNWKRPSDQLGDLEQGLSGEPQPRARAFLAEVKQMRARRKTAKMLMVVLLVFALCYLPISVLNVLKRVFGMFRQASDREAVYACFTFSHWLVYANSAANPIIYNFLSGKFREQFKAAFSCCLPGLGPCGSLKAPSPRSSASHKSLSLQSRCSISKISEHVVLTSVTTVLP
OX1R antag-2: blocks the human orexin 1 receptor; O43613; AID 485270; 330,000 tested, 1.8% active; inhibition, % at 6.6 µM; OX1R-expressing cells, FRET antagonist read-out; in the data active means inhibition mostly above about 38%, no sharp cut-off; inactive means mostly below about 40%;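 further: 0% = agonist challenge alone and 100% = reference antagonist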
TAAR1 ag confirm: confirmation of human TAAR1 agonists. 2,400 tested, 82% active. shares compounds with TAAR1 ag. activation, % at 3 µM. AID 651783. CHO RD-HGA16 TAAR1, Fluo-8 calcium fluorescence; scaled: DMSO 0%, maximal phenethylamine 100%;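 active means activation above a cutoff set at the run's mean compound activation plus 3 SD, cut at about 39% in these data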
Ga16 ag counter: counter-screen for TAAR1 agonists: nonselective agonists in parental cells; shares compounds with TAAR1 ag; CHO-Ga16 parental, Fluo-8 calcium fluorescence; normalized to maximal ATP response, DMSO zero; activation, % at 3 µM; 2,400 tested, 50% active;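 active means activation above the run cutoff, the mean activation over all tested wells plus 3 SD, cut at about 12% in these data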;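 further: 0% = DMSO wells and 100% = maximal ATP response on the peak over basal ratio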
TAAR1 desens: TAAR1 response desensitization, agonist counter-screen | shares compounds with TAAR1 ag | CHO RD-HGA16 hTAAR1, Fluo-8 calcium, beta-PEA response inhibition | inhibition, % at 3 µM | 2,400 tested, 46% active | AID 651951;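 active means inhibition above the run cutoff, the mean inhibition of all test compounds plus 3 SD, cut at about 49% in these data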;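 further: beta-PEA stimulus applied at its EC80; loss of beta-PEA calcium signal after compound pretreatment read as receptor desensitization; 0% = DMSO with beta-PEA at EC80 and 100% = DMSO alone without agonist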
Ga16 antag count: nonselective Ga16 antagonist in TAAR1 agonist counter-screen; CHO-Ga16 ATP-induced calcium, Fluo-8 fluorescence; shares compounds with TAAR1 ag; inhibition, % at 3 µM; 2,400 tested, 39% active;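 active means inhibition above the plate's mean compound inhibition plus 3 SD, computed per plate, cut at about 22% in these data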;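 further: 0% = EC80 ATP with DMSO and 100% = DMSO wells without ATP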
Numbers without * were called inactive.

Screening CC1(C)CC(=O)CC(C)(C)N1O returned TAAR1 ag 1 and TAAR1 antag -16.
For O=C(NCCN1CCC2(CC1)C(=O)NCN2c1ccccc1)c1cccc2c1-c1ccccc1C2=O the results were TAAR1 ag 2 and TAAR1 antag -7.
Screening Cc1cccc(CCNCc2cc3cc(C)cc(C)c3[nH]c2=O)c1 returned TAAR1 ag 108*, CHO parental Ca -8, TAAR1 antag 78*, GPR7 antagonist -3, OX1R antag-1 -36, OX1R antag-2 14, TAAR1 ag confirm 102*, Ga16 ag counter 3, TAAR1 desens 90* and Ga16 antag count 0.
Screening COc1ccc2c(CCN)c[nH]c2c1 returned TAAR1 ag 52*, CHO parental Ca -9, TAAR1 antag 6, GPR7 antagonist 12, OX1R antag-1 -14, OX1R antag-2 11, TAAR1 ag confirm 80*, Ga16 ag counter 1, TAAR1 desens 45 and Ga16 antag count 10.
Screening Cc1cccc(C)c1-n1nnnc1C(c1cc2ccccc2o1)N1CCC(n2c(=O)[nH]c3ccccc32)CC1 (stereo unspecified) returned TAAR1 ag 0 and TAAR1 antag 37.
For CCCCn1nnnc1C(CC)N1CCC2(CC1)C(=O)NCN2c1ccccc1 (stereo unspecified) the results were TAAR1 ag 3 and TAAR1 antag -2.
